For orientation: ED50 means the midpoint of the dose-response relation. The EC50 is the concentration needed to bring the measured effect to its halfway point.

Here are results for twelve compounds from ChEMBL document CHEMBL1135836, “Cyclodextrin-derived host molecules as reversal agents for the neuromuscular blocker rocuronium bromide: synthesis and structure-activity relationships” (J Med Chem, 2002).

Type in all cases: functional
In assay [1] the test system is Cavia porcellus. The assay is described as follows: In vivo reversal activity versus ~90% block by rocuronium in guinea pig. Put shortly:
(§1)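 Male Dunkin-Hartley guinea pigs (600-900 g), anaesthetized ip with pentobarbitone 10 mg/kg plus urethane 1000 mg/kg, tracheotomized and ventilated. Continuous iv rocuronium infusion (~10 nmol kg-1 min-1) was raised to a steady 85-90% block. Increasing iv doses of agent were given cumulatively. ED50 = 50% recovery versus preblock twitch, by regression. Mean ± SEM of at least two experiments, or one.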

Assay [2] is filed under the species Mus musculus. Briefly: In vitro reversal activity versus ~90% block by rocuronium in isolated mouse hemidiaphragm, expressed as effective conc.
The species entered for assay [3] is Mus musculus. The assay is described as follows: In vitro reversal activity versus ~90% block by rocuronium in isolated mouse hemidiaphragm, expressed as % of maximum reversal at 3.6 uM conc.
Assay [4] has as its system Cavia porcellus. Briefly: In vivo reversal activity versus ~90% block by rocuronium in guinea pig, expressed as % of maximum reversal at 0.5 umol/kg conc. A digest of the protocol: as §1
In assay [5] the test system is Cavia porcellus. The assay is described as follows: In vivo reversal activity versus ~90% block by rocuronium in guinea pig, expressed as % of maximum reversal at 16 umol/kg conc. A digest of the protocol: (§2)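 Male Dunkin-Hartley guinea pigs (600-900 g) anaesthetized ip with pentobarbitone 10 mg/kg plus urethane 1000 mg/kg, tracheotomized and artificially ventilated. Continuous iv rocuronium bromide infusion (~10 nmol kg-1 min-1) raised until steady-state twitch block of 85-90%. Increasing single iv doses of reversal agent given by a separate catheter. Max reversal is peak twitch recovery versus preblock height at highest dose tested; means ± SEM, n ≥ 2 or single experiment.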

The species entered for assay [6] is Mus musculus. The assay is described as follows: In vitro reversal activity versus ~90% block by rocuronium in isolated mouse hemidiaphragm, expressed as % of maximum reversal at 18 uM conc.
The species named for assay [7] is Mus musculus. Briefly: In vitro reversal activity versus ~90% block by rocuronium in isolated mouse hemidiaphragm, expressed as % of maximum reversal at 5.4 uM conc.
The subject of assay [8] is Cavia porcellus. The assay is described as follows: In vivo reversal activity versus ~90% block by rocuronium in guinea pig, expressed as % of maximum reversal at 15 umol/kg conc. A digest of the protocol:
as §2

For assay [9], the system named is Cavia porcellus. The assay is described as follows: In vivo reversal activity versus ~90% block by rocuronium in guinea pig, expressed as % of maximum reversal at 0.3 umol/kg conc. A digest of the protocol: as §1

Consider `O=S(=O)([O-])CCSCC1O[C@@H]2O[C@@H]3C(CSCCS(=O)(=O)[O-])O[C@H](O[C@@H]4C(CSCCS(=O)(=O)[O-])O[C@H](O[C@@H]5C(CSCCS(=O)(=O)[O-])O[C@H](O[C@@H]6C(CSCCS(=O)(=O)[O-])O[C@H](O[C@@H]7C(CSCCS(=O)(=O)[O-])O[C@H](O[C@@H]8C(CSCCS(=O)(=O)[O-])O[C@H](O[C@@H]9C(CSCCS(=O)(=O)[O-])O[C@H](O[C@H]1C(O)C2O)C(O)C9O)C(O)C8O)C(O)C7O)C(O)C6O)C(O)C5O)C(O)C4O)C(O)C3O.[Na+].[Na+].[Na+].[Na+].[Na+].[Na+].[Na+].[Na+]` (stereo partly specified), for which, in assay [1], the ED50 was 0.05 µmol/kg. Moreover, the EC50 in assay [2] worked out at 3.6 µM. The results for the Max reversal in [3] and in [4] were 95.6% and 92.8%, respectively.
Consider `O=C([O-])CSCC1O[C@@H]2O[C@@H]3C(CO)O[C@H](O[C@@H]4C(CO)O[C@H](O[C@@H]5C(CO)O[C@H](O[C@@H]6C(CO)O[C@H](O[C@@H]7C(CO)O[C@H](O[C@@H]8C(CO)O[C@H](O[C@@H]9C(CO)O[C@H](O[C@H]1C(O)C2O)C(O)C9O)C(O)C8O)C(O)C7O)C(O)C6O)C(O)C5O)C(O)C4O)C(O)C3O.[Na+]` (stereo partly specified), for which the ED50 in assay [1] worked out at 5.79 µmol/kg. The Max reversal in assay [5] stood at 96.5%; in [6] it was 28.9%. For the same compound, in assay [2], the EC50 was found to be 60.8 µM.
Regarding `O=C([O-])CSCC1O[C@@H]2O[C@@H]3C(CSCC(=O)[O-])O[C@H](O[C@@H]4C(CSCC(=O)[O-])O[C@H](O[C@@H]5C(CSCC(=O)[O-])O[C@H](O[C@@H]6C(CSCC(=O)[O-])O[C@H](O[C@@H]7C(CSCC(=O)[O-])O[C@H](O[C@@H]8C(CSCC(=O)[O-])O[C@H](O[C@@H]9C(CSCC(=O)[O-])O[C@H](O[C@H]1C(O)C2O)C(O)C9O)C(O)C8O)C(O)C7O)C(O)C6O)C(O)C5O)C(O)C4O)C(O)C3O.[Na+].[Na+].[Na+].[Na+].[Na+].[Na+].[Na+].[Na+]` (stereo partly specified), the ED50 in [1] came to 0.1 µmol/kg. Moreover, in assay [2], the EC50 was determined as 1.2 µM. For the same compound, the Max reversal in assay [3] amounted to 93.8%; in assay [4], 103.3%.
As to `O=C([O-])Cc1cccc(SCC2O[C@@H]3O[C@@H]4C(CO)O[C@H](O[C@@H]5C(CO)O[C@H](O[C@@H]6C(CO)O[C@H](O[C@@H]7C(CO)O[C@H](O[C@@H]8C(CO)O[C@H](O[C@@H]9C(CO)O[C@H](O[C@@H]%10C(CO)O[C@H](O[C@H]2C(O)C3O)C(O)C%10O)C(O)C9O)C(O)C8O)C(O)C7O)C(O)C6O)C(O)C5O)C(O)C4O)c1.[Na+]` (stereo partly specified), the ED50 in [1] was determined as 1.67 µmol/kg. For the same compound, the Max reversal in assay [5] is on record as 92.8%; in assay [6], 30.4%. The EC50 in assay [2] was > 18 µM.
In the case of `O=C([O-])CCc1cccc(SCC2O[C@@H]3O[C@@H]4C(CSc5cccc(CCC(=O)[O-])c5)O[C@H](O[C@@H]5C(CSc6cccc(CCC(=O)[O-])c6)O[C@H](O[C@@H]6C(CSc7cccc(CCC(=O)[O-])c7)O[C@H](O[C@@H]7C(CSc8cccc(CCC(=O)[O-])c8)O[C@H](O[C@@H]8C(CSc9cccc(CCC(=O)[O-])c9)O[C@H](O[C@@H]9C(CSc%10cccc(CCC(=O)[O-])c%10)O[C@H](O[C@@H]%10C(CSc%11cccc(CCC(=O)[O-])c%11)O[C@H](O[C@H]2C(O)C3O)C(O)C%10O)C(O)C9O)C(O)C8O)C(O)C7O)C(O)C6O)C(O)C5O)C(O)C4O)c1.[Na+].[Na+].[Na+].[Na+].[Na+].[Na+].[Na+].[Na+]` (stereo partly specified), in assay [1], the ED50 turned out to be 22.8 µmol/kg. The Max reversal in [5] was 35.3%; in assay [6], 65.2%. Further, in assay [2], the EC50 was 14.8 µM.
For the compound `O=C([O-])c1ccccc1C(=O)NCCSCC1O[C@@H]2O[C@@H]3C(CSCCNC(=O)c4ccccc4C(=O)[O-])O[C@H](O[C@@H]4C(CSCCNC(=O)c5ccccc5C(=O)[O-])O[C@H](O[C@@H]5C(CSCCNC(=O)c6ccccc6C(=O)[O-])O[C@H](O[C@@H]6C(CSCCNC(=O)c7ccccc7C(=O)[O-])O[C@H](O[C@@H]7C(CSCCNC(=O)c8ccccc8C(=O)[O-])O[C@H](O[C@@H]8C(CSCCNC(=O)c9ccccc9C(=O)[O-])O[C@H](O[C@@H]9C(CSCCNC(=O)c%10ccccc%10C(=O)[O-])O[C@H](O[C@H]1C(O)C2O)C(O)C9O)C(O)C8O)C(O)C7O)C(O)C6O)C(O)C5O)C(O)C4O)C(O)C3O.[Na+].[Na+].[Na+].[Na+].[Na+].[Na+].[Na+].[Na+]` (stereo partly specified), the ED50 in [1] came to 0.09 µmol/kg. For the same compound, the EC50 in [2] was 0.1 µM. The Max reversal in assay [7] came to 88.3%; in [4], 94.5%.
As to `O=C([O-])c1cccc(SCC2O[C@@H]3O[C@@H]4C(CO)O[C@H](O[C@@H]5C(CO)O[C@H](O[C@@H]6C(CO)O[C@H](O[C@@H]7C(CO)O[C@H](O[C@@H]8C(CO)O[C@H](O[C@@H]9C(CO)O[C@H](O[C@@H]%10C(CO)O[C@H](O[C@H]2C(O)C3O)C(O)C%10O)C(O)C9O)C(O)C8O)C(O)C7O)C(O)C6O)C(O)C5O)C(O)C4O)c1.[Na+]` (stereo partly specified), in assay [1], the ED50 was 2.41 µmol/kg. Further, the figures for the Max reversal in assay [5] and in assay [6] were 102.7% and 36.1%, respectively. Further, the EC50 in assay [2] was > 18 µM.
Consider `O=C([O-])CCc1cccc(SCC2O[C@@H]3O[C@@H]4C(CO)O[C@H](O[C@@H]5C(CO)O[C@H](O[C@@H]6C(CO)O[C@H](O[C@@H]7C(CO)O[C@H](O[C@@H]8C(CO)O[C@H](O[C@@H]9C(CO)O[C@H](O[C@@H]%10C(CO)O[C@H](O[C@H]2C(O)C3O)C(O)C%10O)C(O)C9O)C(O)C8O)C(O)C7O)C(O)C6O)C(O)C5O)C(O)C4O)c1.[Na+]` (stereo partly specified), for which the ED50 in assay [1] worked out at 12.6 µmol/kg. The Max reversal was 55.8% in [8] and 3.9% in assay [6]. In addition, in [2], the EC50 was > 18 µM.
As for `O=C([O-])CCCCSCC1O[C@@H]2O[C@@H]3C(CSCCCCC(=O)[O-])O[C@H](O[C@@H]4C(CSCCCCC(=O)[O-])O[C@H](O[C@@H]5C(CSCCCCC(=O)[O-])O[C@H](O[C@@H]6C(CSCCCCC(=O)[O-])O[C@H](O[C@@H]7C(CSCCCCC(=O)[O-])O[C@H](O[C@@H]8C(CSCCCCC(=O)[O-])O[C@H](O[C@@H]9C(CSCCCCC(=O)[O-])O[C@H](O[C@H]1C(O)C2O)C(O)C9O)C(O)C8O)C(O)C7O)C(O)C6O)C(O)C5O)C(O)C4O)C(O)C3O.[Na+].[Na+].[Na+].[Na+].[Na+].[Na+].[Na+].[Na+]` (stereo partly specified), the Max reversal is 99% in assay [9] and 98.9% in assay [7]. For the same compound, the ED50 in assay [1] was determined as 0.07 µmol/kg. Besides, the EC50 in assay [2] came out at 1.8 µM.
Regarding `O=C([O-])CCCSCC1O[C@@H]2O[C@@H]3C(CSCCCC(=O)[O-])O[C@H](O[C@@H]4C(CSCCCC(=O)[O-])O[C@H](O[C@@H]5C(CSCCCC(=O)[O-])O[C@H](O[C@@H]6C(CSCCCC(=O)[O-])O[C@H](O[C@@H]7C(CSCCCC(=O)[O-])O[C@H](O[C@@H]8C(CSCCCC(=O)[O-])O[C@H](O[C@@H]9C(CSCCCC(=O)[O-])O[C@H](O[C@H]1C(O)C2O)C(O)C9O)C(O)C8O)C(O)C7O)C(O)C6O)C(O)C5O)C(O)C4O)C(O)C3O.[Na+].[Na+].[Na+].[Na+].[Na+].[Na+].[Na+].[Na+]` (stereo partly specified), the Max reversal in assay [9] came out at 93.4%; in [3], 98.5%. Further, the ED50 in assay [1] turned out to be 0.06 µmol/kg. Besides, the EC50 in assay [2] is 1.4 µM.
As to `O=C([O-])CCCSCC1O[C@@H]2O[C@@H]3C(CO)O[C@H](O[C@@H]4C(CO)O[C@H](O[C@@H]5C(CO)O[C@H](O[C@@H]6C(CO)O[C@H](O[C@@H]7C(CO)O[C@H](O[C@@H]8C(CO)O[C@H](O[C@@H]9C(CO)O[C@H](O[C@H]1C(O)C2O)C(O)C9O)C(O)C8O)C(O)C7O)C(O)C6O)C(O)C5O)C(O)C4O)C(O)C3O.[Na+]` (stereo partly specified), the EC50 in [2] is > 18 µM. In addition, the Max reversal in assay [6] amounted to 14.4%.
On to `O=C([O-])CCCSCC1O[C@@H]2O[C@@H]3C(CSCCCC(=O)[O-])O[C@H](O[C@@H]4C(CSCCCC(=O)[O-])O[C@H](O[C@@H]5C(CSCCCC(=O)[O-])O[C@H](O[C@@H]6C(CSCCCC(=O)[O-])O[C@H](O[C@@H]7C(CSCCCC(=O)[O-])O[C@H](O[C@H]1C(O)C2O)C(O)C7O)C(O)C6O)C(O)C5O)C(O)C4O)C(O)C3O.[Na+].[Na+].[Na+].[Na+].[Na+].[Na+]` (stereo partly specified), for which the ED50 in [1] is > 16 µmol/kg. Further, the Max reversal in assay [5] was determined as 3.4%; in assay [6], 5.3%. Moreover, in assay [2], the EC50 is > 18 µM.
